This data set can be described thus: Toxicity liver stage against HepG2, at 10uM. In kind it is cell-based. Also noted: test concentration 10 uM, cell line HepG2-A16-CD81EGFP. The following applies: human, HepG2-A16-CD81EGFP cells; read-out: INHIBITION
The gist of the method:
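Uninfected HepG2-A16-CD81EGFP cells, 3 × 10^3 per well, 1536-well, plated on prespotted compound at 10 μM final, parasite-free screening media added to match infected plates; puromycin 10 μM positive, DMSO 0.5% negative; run in parallel with 48 h PbLuc assay at 37 °C, 5% CO2; viability by CellTiter-Glo luminescence, normalized to controls.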

SMILES strings stand for the structures.

Experimental findings from ChEMBL document CHEMBL4513216, “Probing the Open Global Health Chemical Diversity Library for Multistage-Active Starting Points for Next-Generation Antimalarials” (ACS Infect Dis, 2020) are described below.

Regarding `Cc1nc(C)n(CC2CCCN2CCOc2cccc(F)c2)n1` (stereo not given), the cytotoxicity at 10 µM was -0.945%.
Under `COc1cc(-c2noc(C(CC(C)C)N3CCCCC3=O)n2)ccn1` (stereo not given) stands -60.8%; under `O=C1OCCN1CCOc1nc(-c2ccccc2Cl)no1`, -11.3%.
In the case of `COCCNC(=O)N1CCC(NC(C)C)CC1`, the cytotoxicity at 10 µM turned out to be 7.96%.
Under `CN1C(=O)C(C)(C)COc2ccc(NS(=O)(=O)Cc3ccccc3)cc21` stands 8.2%; under `CS(=O)(=O)N1C[C@@H]2COC[C@]2(CN2CCOCC2)C1`, 0.472%; under `CC(C)N(C)C(=O)C1=NOC2(CCN(C(=O)c3ccccn3)C2)C1` (stereo not given), -13.4%.
Turning to `O=C(NCCc1cccs1)N1CCC[C@H]1CO`, the cytotoxicity at 10 µM is 10.3%.
Then `Cc1cc(C)n(-c2ccc(C(=O)NCC(CO)Cc3ccco3)cc2)n1` (stereo not given), with 3.62%.
Under `CN(Cc1ccc(F)cc1)CC1(O)CCN(C(=O)c2ccncc2)C1` (stereo not given) stands -2.25%; under `CC(C(=O)NCc1ccc(F)cc1)N(C)CCN1CCOCC1` (stereo not given), 0.247%; under `CN(Cc1nnc2ccccn12)C(=O)CCNC(=O)C(C)(C)C`, 12.5%.
Then `COc1ccc(CC(=O)NC2(C)CCS(=O)(=O)C2)cc1F` (stereo not given), with 2.05%; and `Cc1ccc(OCCCNC(=O)CN(C)c2ccc(C#N)cn2)cc1`, with 4.01%.
As for `CCc1ccc(S(=O)(=O)NCCC(O)c2ccoc2)s1` (stereo not given), the cytotoxicity at 10 µM is -10.9%.
Under `Cc1ncc2c(n1)C1(CCN(C(=O)C3CC3)CC1)OCC2` stands 6.02%; under `O=C(c1cccc(F)c1)N1C[C@@H](CN2CCCCC2)[C@@H](CO)C1`, 3.78%.
Under `COc1cc(Oc2ccc(C#N)cn2)ccc1CN1CCCC1` stands 32.2%; under `COc1ccc(COCC(O)CNC(=O)c2cc(C)oc2C)cc1` (stereo not given), -13.3%.
Then `CC(C)CN(Cc1ccsc1)C(=O)CCCn1cncn1`, with -47.9%; and `O=C(C1CCOC1)N1CCC2(CC1)COCCN(Cc1ccncc1)C2` (stereo not given), with -86%.
With `Cc1nn(C)c(N2CCOCC2)c1CNCC1CCN(C2CC2)C1` (stereo not given), the cytotoxicity at 10 µM is -3.32%.
Then `O=C(NC1CCCC1)c1cc2c(s1)CCN2C(=O)c1ccccc1`, with 6.55%; and `CN(Cc1ncnn1C)C(=O)Nc1ccc(OC(F)F)cc1`, with -0.778%.
Under `CC(=O)N1CCN(C(=O)CN(C)c2ccc(Cl)cn2)CC1` stands 1.79%; under `CC(C)CC(=O)N1CC[C@@H]2CN(CC(=O)N(C)C)S(=O)(=O)[C@@H]2CC1`, 10%; under `Cc1nn(C)c(N(C)C)c1CNCc1ccc2c(c1)OCO2`, -2.51%.
Then `c1cncc(OC[C@@]23CCC[C@@H]2CN(C2CCOCC2)C3)c1`, with -0.0916%; and `CN1CCCCc2c1nc1c(c2N)CCCC1`, with -0.675%.
With `O=C(c1ccc(Br)o1)N1CCN(Cc2ccc(F)cc2)CC1`, the cytotoxicity at 10 µM came to 9.08%.
Under `CCOCCN1CCC(c2cnccn2)CC1` stands 5.8%.
Under `Cn1cnnc1CCNC(=O)c1cnn(Cc2ccccc2)c1` stands -0.722%; under `COc1ccc(-n2cccn2)c(CN2CCC(O)(CO)CC2)c1`, 3.4%; under `CC(=O)N1CCN(C(=O)c2ccc(-c3cccc(C)c3)[nH]c2=O)CC1`, 3.64%.
Under `CN1CCCC1c1nnc2n1CCN(S(=O)(=O)c1ccccc1Cl)CC2` (stereo not given) stands 4.94%.
For `Cc1cnc(N2Cc3nccn3CC(Cn3nc(C)nc3C)C2)nc1` (stereo not given), the cytotoxicity at 10 µM is -144%.
Then `O=C(C1CCOCC1)N1C[C@@H]2[C@@H](C1)OCC(=O)N2CC1CC1`, with 2.29%.
For the compound `Cc1nc(NC2CCOCC2)cc(C2CCN2S(C)(=O)=O)n1` (stereo not given), the cytotoxicity at 10 µM amounted to 2.31%.
Then `Cc1cc(-c2noc(C3CCS(=O)(=O)C3)n2)ccc1F` (stereo not given), with 8.22%; and `Cc1ccccc1-c1cc(C(=O)NCCN2CCCS2(=O)=O)[nH]n1`, with -12.9%.
Consider `Cc1noc(C)c1CN1CCC2(CC1)CC(Oc1cccnc1)C2`, for which the cytotoxicity at 10 µM came out at 23.2%.
Then `O=C(O)c1ccn(-c2ccccc2NS(=O)(=O)c2ccccc2)n1`, with 23%.
Consider `COCCN(CCOC)C(=O)c1sc(C)nc1C`, for which the cytotoxicity at 10 µM is 2.16%.
Consider `CC(C)c1cc(C2CCN(C(=O)Cn3cnnn3)CC2)[nH]n1`, for which the cytotoxicity at 10 µM came to 8.04%.
Consider `CCc1nc(CN(CCc2ccccc2)C2CCN(C)CC2)no1`, for which the cytotoxicity at 10 µM is -0.355%.
Under `CC(C)N1CCC(C(=O)N2CCc3c(nc(CC4CC4)[nH]c3=O)C2)CC1` stands -4.92%.
Under `O=C1CN(C(=O)CC2c3ccccc3CCc3ccccc32)CCN1` stands 9.98%.
Then `Cc1cc(=O)c2cc(F)ccc2n1CC(=O)O`, with 0.753%; and `Cc1ccc(N2C[C@@H]3CN(Cc4csc(C)n4)CCO[C@@H]3C2)nn1`, with 7.64%; and `C1CN(c2nc(C3CC3)ns2)CCO1`, with -2.4%.
In the case of `CC(C)N(CCS(C)(=O)=O)Cc1csc(-c2ccccc2F)n1`, the cytotoxicity at 10 µM was -49.3%.
Under `COc1ccc(C(=O)NC2CCN(c3ncccn3)CC2)cc1F` stands -17.8%; under `O=C(c1ccccc1N1CCOCC1)N1CCCC(n2cccn2)C1` (stereo not given), -7.32%.
For `Cc1cccc(C(C(=O)NCc2csc(-c3ncccn3)n2)N(C)C)c1` (stereo not given), the cytotoxicity at 10 µM came to 2.14%.
Turning to `Fc1ccccc1OC1CCN(CCn2cc3ccccc3n2)CC1`, the cytotoxicity at 10 µM worked out at 9.25%.
Under `CCCn1nc2c(cc1=O)CN(CCCS(N)(=O)=O)CC2` stands -2.48%; under `COC(=O)CC(c1ccc(OC)c(O)c1)c1oc(C)cc(=O)c1O` (stereo not given), -0.634%.
Under `CCn1nnc2c1C(COCC(=O)N(C)C)CN(Cc1ccoc1)C2` (stereo not given) stands -2.98%; under `CN1[C@H](CN2CCCC2)C[C@@H]2CN(C(=O)c3cccn3C)CC[C@@H]21`, 5.57%; under `CC(C)n1ccnc1C1CCN(C(=O)c2ccccn2)CC1`, -2.85%.
Under `CCc1cc(N2CCN(c3cnccn3)CC2)n2nc(C)c(C)c2n1` stands 6.71%.
In the case of `N#Cc1ccc(C(=O)N2CC(c3nc(-c4ncccn4)no3)C2)cc1`, the cytotoxicity at 10 µM is -0.713%.
Under `CC(=O)N1CCC(Oc2ccc(C#N)cn2)CC1` stands -17.3%; under `O=C1CC(c2ccc(C(=O)O)cc2)c2ncn(-c3cccc(F)c3)c2N1` (stereo not given), -4.74%; under `O=C(C1CC(=O)N(c2n[nH]c3cc(Br)ccc23)C1)N1CCSCC1` (stereo not given), -1.91%.
Under `Fc1ccc(CN2CCc3ncnc(C4CC4)c3CC2)cc1` stands -147%.
Under `CCN(CC)S(=O)(=O)N1CCCN(CC2CCCO2)CC1` (stereo not given) stands 5.69%; under `CN(C)C(=O)CO[C@H]1COCCN(C2CCOCC2)C1`, 3.64%.
In the case of `CN(C)C(=O)N1CC2(CCN(CC3CC3)CC2)c2cc(F)ccc21`, the cytotoxicity at 10 µM is -1.54%.
Under `O=C(c1ccc[nH]1)N1CCc2c(cccc2S(=O)(=O)N2CCOCC2)C1` stands -15%.
Then `CCC(O)CN1CCN(C(=O)Cc2ccc(C)nc2)CC1` (stereo not given), with -9.24%; and `CCc1nc(CNC(=O)c2ccc(C(C)N3CCCCC3)o2)cc(=O)[nH]1` (stereo not given), with -13.6%.
As for `Cc1nc2c(c(NC3CCN(Cc4ccccc4)CC3)n1)CCNCC2`, the cytotoxicity at 10 µM was -6.74%.
Then `Cc1ccc(N2CCO[C@H]3CN(Cc4cnn(C)c4)C[C@H]32)nn1`, with 3.86%; and `O=C(Nc1cccnc1)[C@H]1CO[C@H]2CCN(c3ncc(F)cn3)C[C@H]2C1`, with -12.8%.
As for `COc1cccc2c1OCC(CNC(=O)Cc1cnccn1)C2` (stereo not given), the cytotoxicity at 10 µM is -145%.
Under `FC(F)C(F)(F)COCc1ncnn1-c1ccc2c(c1)OCO2` stands -2.82%; under `CC(C)c1ocnc1C(=O)N1CCCC(c2ccn[nH]2)C1` (stereo not given), -3.92%; under `CN(Cc1nc(CC2CC2)no1)CC1Cc2ccccc2O1` (stereo not given), -2.53%.
Then `O=C(O)CCc1ccc(S(=O)(=O)Nc2cnn(CC3CC3)c2)cc1`, with -8.35%; and `CSC1(CNC(=O)NC(C)Cc2cccc(F)c2)CCOCC1` (stereo not given), with -15.6%.
Take `Cc1nc(C)n(CC2CN(CCn3cccn3)CCO2)n1` (stereo not given): the cytotoxicity at 10 µM is -0.665%.
Then `Cc1nonc1CN1CC[C@@](O)(C2CCC2)[C@H](C)C1`, with 17.5%; and `CN(C)CC(C)(O)CNC(=O)Nc1sc2ccccc2c1Cl` (stereo not given), with 11.5%.
Then `CCOc1cccc(CCNC(=O)Cc2ccn[nH]2)n1`, with -27.2%.
For `Cc1ccc(-c2ccnc3cc(CC(=O)N4CCN(C)CC4)nn23)cc1`, the cytotoxicity at 10 µM is -1.72%.
Under `c1cc(-c2noc([C@@H]3CCCN3C3CCC3)n2)cc(N2CCCC2)n1` stands 5.94%; under `O=C(NCCc1ccncc1)[C@H]1CC[C@@H]2[C@@H](CCN2C2CCC2)O1`, -2.3%; under `O=C(c1ccc2ccc(N3CCN(CC4CC4)CC3)n2c1)N1CCCO1`, 9.81%.
Then `COc1ccccc1C1CCCN1CC(=O)N1CCC(C(N)=O)CC1` (stereo not given), with -24.8%; and `CC(C)(CNc1c(C#N)cnc2ccc(Cl)cc12)C(N)=O`, with 9.19%.
Under `COc1ccc(CN[C@@H]2CO[C@H](CNC(=O)N3CCOCC3)[C@H]2O)cc1` stands -1.57%; under `CN1C(=O)CO[C@H](c2ccc(NC(=O)c3cccc(F)c3)cc2)[C@H]1CO`, 10%; under `CCS(=O)(=O)N1CCc2c(COCc3ccncc3)cncc2C1`, -84.1%.
For the compound `CCCN1CCC(N2CCC(Cn3cc(CC(C)O)nn3)CC2)CC1` (stereo not given), the cytotoxicity at 10 µM was -1.89%.
